In ChEMBL document CHEMBL4052823, “Extra Sugar on Vancomycin: New Analogues for Combating Multidrug-Resistant Staphylococcus aureus and Vancomycin-Resistant Enterococci” (J Med Chem, 2018):
≈ marks a conversion by molar mass, not a printed value. Calls of active or inactive are those of the source. The rule behind the calls is not given here.

What was measured:
Staphylococcus aureus [1] = assay: Antibacterial activity against vancomycin/methicillin-susceptible Staphylococcus aureus Newman […] after 24 hrs by broth microdilution method; assay type: functional
Summary of the method: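 Broth microdilution in cation-adjusted Mueller-Hinton II broth. […] Each well received ~10^5 CFU of exponential-phase bacteria and was incubated at 37 °C for 24 h. MIC was taken as the lowest concentration giving complete growth inhibition, interpreted per CLSI.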

Staphylococcus aureus [2] = assay: Antibacterial activity against healthcare-associated methicillin-resistant/vancomycin-intermediate Staphylococcus aureus Mu50 after 24 hrs by broth microdilution method; assay type: functional; conditions: Mu50, 24 h
Summary of the method: (§1)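 Broth microdilution in cation-adjusted Mueller-Hinton II broth. DMSO stocks were diluted in broth and twofold serially from 128 to 0.0625 μg/mL or lower. Each well was inoculated with ~10^5 CFU of exponential-phase bacteria and incubated at 37 °C for 24 h. MIC was the lowest concentration giving complete growth inhibition, read per CLSI. Growth controls contained broth plus DMSO.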

Staphylococcus aureus [3] = assay: Potency index, ratio of telavancin MIC90 to test compound MIC90 for vancomycin/methicillin-susceptible Staphylococcus aureus Newman […]; assay type: functional
Enterococcus faecium [4] = assay: Antibacterial activity against glycopeptide-resistant Enterococcus faecium Efm-HS-0649 vanA after 24 hrs by broth microdilution method; assay type: functional; conditions: Efm-HS-0649, 24 h; summary of the method: as §1
Enterococcus faecium [5] = assay: Antibacterial activity against glycopeptide-resistant Enterococcus faecium Efm-HS-06188 vanA after 24 hrs by broth microdilution method; assay type: functional; conditions: Efm-HS-06188, 24 h; summary of the method: as §1
Enterococcus faecium [6] = assay: Antibacterial activity against glycopeptide-resistant Enterococcus faecium Efm-HS-0847 vanM after 24 hrs by broth microdilution method; assay type: functional; conditions: Efm-HS-0847, 24 h; summary of the method: as §1
Enterococcus faecium [7] = assay: Antibacterial activity against glycopeptide-resistant Enterococcus faecium Efm-HS-08257 vanM after 24 hrs by broth microdilution method; assay type: functional; conditions: Efm-HS-08257, 24 h; summary of the method: as §1
Enterococcus faecium [8] = assay: Antibacterial activity against glycopeptide-resistant Enterococcus faecium Efm-HS-vb01 vanB after 24 hrs by broth microdilution method; assay type: functional; conditions: Efm-HS-vb01, 24 h; summary of the method: as §1
Staphylococcus aureus [9] = assay: Antibacterial activity against methicillin-resistant Staphylococcus aureus USA300 LAC infected in BALB/c mouse assessed as mouse survival rate at 7 mg/kg, ip administered as single dose measured after 10 days relative to control; assay type: functional; conditions: for survival at 7 mg/kg: 240 h
Summary of the method: (§2)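 Female BALB/c mice, 6−8 weeks old, were anesthetized with pentobarbital and infected retro-orbitally with ~2.35 × 10^8 CFU of exponential-phase USA300 LAC, 15 per group. A single 7 mg/kg ip dose was given 1 h after infection. Deaths were recorded daily to build survival curves.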

Staphylococcus aureus [10] = assay: Antibacterial activity against healthcare-associated methicillin-resistant/vancomycin-intermediate Staphylococcus aureus Mu50 infected in BALB/c mouse assessed as decrease in liver CFU levels at 7 mg/kg, ip administered twice in 24 hrs interval measured after 5 days; assay type: functional, organism-based
Summary of the method: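 Female BALB/c mice, 6−8 weeks old, were anesthetized with pentobarbital and infected retro-orbitally with ~3.8 × 10^8 CFU of exponential-phase Mu50, 12 per group. Treatment started 1 h post-infection: 7 mg/kg ip in sterile water, two doses 24 h apart. At day 5 mice were euthanized and liver homogenates plated on TSA for CFU counts. Groups were compared by two-tailed Mann−Whitney test.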

[11] = Half life in CD1 mouse at 5 mg/kg, iv; assay type: ADME, organism-based; conditions: in vivo
Summary of the method: (§3)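 Fasted male CD-1 mice (18−22 g), 5 mg/kg single dose into the tail vein, 6 per group. Blood sampled at 0.25, 0.75, 2, 4, 8 and 24 h and analysed by UPLC-MS/MS. T1/2, AUClast, AUCINF_obs, CL_obs, MRTINF_obs and VSS_obs were calculated for each animal from its time−concentration curve.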

[12] = AUClast in CD1 mouse at 5 mg/kg, iv; assay type: ADME, organism-based; parameters: dose 5 mg/kg, route intravenous, time 0 - last; conditions: in vivo; summary of the method: as §3
[13] = AUC (infinity) in CD1 mouse at 5 mg/kg, iv; assay type: ADME, organism-based; parameters: dose 5 mg/kg, route intravenous, time infinity; conditions: in vivo; summary of the method: as §3
[14] = Clearance in CD1 mouse at 5 mg/kg, iv; assay type: ADME, organism-based; conditions: in vivo; summary of the method: as §3
[15] = MRT (infinity) in CD1 mouse at 5 mg/kg, iv; assay type: ADME, organism-based; conditions: in vivo; summary of the method: as §3
[16] = Volume of distribution at steady state in CD1 mouse at 5 mg/kg, iv; assay type: ADME, organism-based; conditions: in vivo, read-out: Vdss
Summary of the method: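 Fasted male CD-1 mice (18−22 g), 5 mg/kg single dose into the tail vein, 6 per group. T1/2, AUClast, AUCINF_obs, CL_obs, MRTINF_obs and VSS_obs were calculated for each animal from its time−concentration curve.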

Blood = assay: Drug uptake in CD1 mouse blood at 5 mg/kg, iv; assay type: ADME, organism-based; conditions: in vivo; summary of the method: as §3
Staphylococcus aureus [17] = assay: Antibacterial activity against methicillin-resistant Staphylococcus aureus USA300 LAC infected in BALB/c mouse assessed as increase in mouse survival rate at 7 mg/kg, ip administered as single dose after 10 days relative to control; assay type: functional, organism-based; summary of the method: as §2
L02 = assay: Cytotoxicity against human HL7702 cells assessed as decrease in cell viability at 10 to 100 uM after 72 hrs by CCK8 assay; assay type: cell-based; conditions: l02, 72 h
Summary of the method: (§4)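 HK-2 and HL-7702 cells were seeded at ~5000 cells/well, incubated overnight, then exposed to compound at final 10, 50 and 100 μM for 72 h. CCK-8 was added for 1.5 h at 37 °C and OD450 read. Viability was OD treated / OD untreated × 100, with triplicates.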

HK-2 = assay: Cytotoxicity against human HK2 cells assessed as decrease in cell viability at 10 to 100 uM after 72 hrs by CCK8 assay; assay type: cell-based; conditions: hk-2, 72 h; summary of the method: as §4

Row | Structure (SMILES) | MIC90 (Staphylococcus aureus [1]) [µg/mL] | MIC90 (Staphylococcus aureus [2]) [µg/mL] | MIC (Enterococcus faecium [4]) [µg/mL] | MIC (Enterococcus faecium [5]) [µg/mL] | MIC (Enterococcus faecium [6]) [µg/mL] | MIC (Enterococcus faecium [7]) [µg/mL] | MIC (Enterococcus faecium [8]) [µg/mL] | Activity (Staphylococcus aureus [10]) | half-life [11] [h] | AUC(0-t) [12] [ng·h/mL] | AUC(0-inf) [13] [ng·h/mL] | clearance [14] [mL/min/kg] | MRT inf [15] [h] | Vd [16] [L/kg] | Drug uptake (Blood) [µg/mL] | Activity (L02) | Activity (HK-2) | also measured
1 | CN[C@H](CC(C)C)C(=O)N[C@H]1C(=O)N[C@@H](CC(N)=O)C(=O)N[C@H]2C(=O)N[C@H]3C(=O)N[C@H](C(=O)N[C@H](C(=O)O)c4cc(O)c(CN[C@H]5C(O)O[C@H](CO)[C@H](O)[C@@H]5O)c(O)c4-c4cc3ccc4O)[C@H](O)c3ccc(c(Cl)c3)Oc3cc2cc(c3O[C@@H]2O[C@H](CO)[C@@H](O)[C@H](O)[C@H]2O[C@H]2C[C@](C)(NCc3ccc(-c4ccc(Cl)cc4)cc3)[C@H](O)[C@H](C)O2)Oc2ccc(cc2Cl)[C@H]1O (some centres not stated) | 0.03 (≈ 0.0163 µM) | 0.12 (≈ 0.0652 µM) | 2 (≈ 1.09 µM) | 2 (≈ 1.09 µM) | 8 (≈ 4.35 µM) | 4 (≈ 2.17 µM) | 0.25 (≈ 0.136 µM) | Active | 3.81 | 12100 | 12200 | 7 | 4.18 | 1.75 | > 1 | – | – | Ratio (Staphylococcus aureus [3]): 8 - 16; survival at 7 mg/kg (Staphylococcus aureus [9]): 93.3%
2 | CN[C@H](CC(C)C)C(=O)N[C@H]1C(=O)N[C@@H](CC(N)=O)C(=O)N[C@H]2C(=O)N[C@H]3C(=O)N[C@H](C(=O)N[C@H](C(=O)O)c4cc(O)c(CNCCCNC(=O)[C@H](O)[C@@H](O)[C@H](O)[C@H](O)CO)c(O)c4-c4cc3ccc4O)[C@H](O)c3ccc(c(Cl)c3)Oc3cc2cc(c3O[C@@H]2O[C@H](CO)[C@@H](O)[C@H](O)[C@H]2O[C@H]2C[C@](C)(NCc3ccc(-c4ccc(C(F)(F)F)cc4)cc3)[C@H](O)[C@H](C)O2)Oc2ccc(cc2Cl)[C@H]1O | 0.06 (≈ 0.0308 µM) | 0.25 (≈ 0.128 µM) | 2 (≈ 1.03 µM) | 1 (≈ 0.513 µM) | 8 (≈ 4.11 µM) | 4 (≈ 2.05 µM) | 0.5 (≈ 0.257 µM) | – | 3.72 | 10700 | 13400 | 6.4 | 4.79 | 1.83 | > 1 | – | – | Ratio (Staphylococcus aureus [3]): 8 - 16; Activity (Staphylococcus aureus [17]): Active
3 | CN[C@H](CC(C)C)C(=O)N[C@H]1C(=O)N[C@@H](CC(N)=O)C(=O)N[C@H]2C(=O)N[C@H]3C(=O)N[C@H](C(=O)N[C@H](C(=O)O)c4cc(O)c(CNCCO[C@@H]5O[C@H](CO)[C@H](O)[C@H](O)[C@H]5O)c(O)c4-c4cc3ccc4O)[C@H](O)c3ccc(c(Cl)c3)Oc3cc2cc(c3O[C@@H]2O[C@H](CO)[C@@H](O)[C@H](O)[C@H]2O[C@H]2C[C@](C)(NCc3ccc(-c4ccc(Cl)cc4)cc3)[C@H](O)[C@H](C)O2)Oc2ccc(cc2Cl)[C@H]1O | 0.06 (≈ 0.0318 µM) | 0.25 (≈ 0.133 µM) | 4 (≈ 2.12 µM) | 2 (≈ 1.06 µM) | 16 (≈ 8.49 µM) | 4 (≈ 2.12 µM) | 0.12 (≈ 0.0637 µM) | – | – | – | – | – | – | – | – | Non-Toxic | Non-Toxic | –
4 | CN[C@H](CC(C)C)C(=O)N[C@H]1C(=O)N[C@@H](CC(N)=O)C(=O)N[C@H]2C(=O)N[C@H]3C(=O)N[C@H](C(=O)N[C@H](C(=O)O)c4cc(O)cc(O)c4-c4cc3ccc4O)[C@H](O)c3ccc(c(Cl)c3)Oc3cc2cc(c3O[C@@H]2O[C@H](CO)[C@@H](O)[C@H](O)[C@H]2O[C@H]2C[C@](C)(NCc3ccc(-c4ccc(C(F)(F)F)cc4)cc3)[C@H](O)[C@H](C)O2)Oc2ccc(cc2Cl)[C@H]1O | – | – | – | – | – | – | – | – | 6.04 | 64200 | 67500 | 1.24 | 6.83 | 0.509 | > 1 | – | – | –
5 | CCCCCCCCCCNCCN[C@@]1(C)C[C@H](O[C@H]2[C@H](Oc3c4cc5cc3Oc3ccc(cc3Cl)[C@@H](O)[C@@H](NC(=O)[C@@H](CC(C)C)NC)C(=O)N[C@@H](CC(N)=O)C(=O)N[C@H]5C(=O)N[C@H]3C(=O)N[C@H](C(=O)N[C@H](C(=O)O)c5cc(O)c(CNCP(=O)(O)O)c(O)c5-c5cc3ccc5O)[C@H](O)c3ccc(c(Cl)c3)O4)O[C@H](CO)[C@@H](O)[C@@H]2O)O[C@@H](C)[C@H]1O [TELAVANCIN] | 0.25 (≈ 0.142 µM) | 1 (≈ 0.57 µM) | 4 (≈ 2.28 µM) | 8 (≈ 4.56 µM) | 4 (≈ 2.28 µM) | 0.12 (≈ 0.0684 µM) | 1 (≈ 0.57 µM) | Active | – | – | – | 5.1 | – | – | – | Toxic | Non-Toxic | Activity (Staphylococcus aureus [9]): Active
6 | CN[C@H](CC(C)C)C(=O)N[C@H]1C(=O)N[C@@H](CC(N)=O)C(=O)N[C@H]2C(=O)N[C@H]3C(=O)N[C@H](C(=O)N[C@H](C(=O)O)c4cc(O)c(CNCCO)c(O)c4-c4cc3ccc4O)[C@H](O)c3ccc(c(Cl)c3)Oc3cc2cc(c3O[C@@H]2O[C@H](CO)[C@@H](O)[C@H](O)[C@H]2O[C@H]2C[C@](C)(NCc3ccc(-c4ccc(C(F)(F)F)cc4)cc3)[C@H](O)[C@H](C)O2)Oc2ccc(cc2Cl)[C@H]1O | 0.015 (≈ 0.00854 µM) | 0.12 (≈ 0.0683 µM) | 1 (≈ 0.569 µM) | 1 (≈ 0.569 µM) | 4 (≈ 2.28 µM) | 2 (≈ 1.14 µM) | ≤ 0.06 | – | – | – | – | – | – | – | – | – | – | Activity (Staphylococcus aureus [17]): Active
7 | CN[C@H](CC(C)C)C(=O)N[C@H]1C(=O)N[C@@H](CC(N)=O)C(=O)N[C@H]2C(=O)N[C@H]3C(=O)N[C@H](C(=O)N[C@H](C(=O)O)c4cc(O)cc(O)c4-c4cc3ccc4O)[C@H](O)c3ccc(c(Cl)c3)Oc3cc2cc(c3O[C@@H]2O[C@H](CO)[C@@H](O)[C@H](O)[C@H]2O[C@H]2C[C@](C)(N)[C@H](O)[C@H](C)O2)Oc2ccc(cc2Cl)[C@H]1O [VANCOMYCIN] | 2 (≈ 1.38 µM) | 8 (≈ 5.52 µM) | > 128 | > 128 | > 128 | > 128 | 64 (≈ 44.2 µM) | inactive | – | – | – | 68.7 | – | 3.08 | – | Toxic | Toxic | survival at 7 mg/kg (Staphylococcus aureus [9]): 6.67%
